Results: PMC4715857 (Osteoporosis International, 2015)
Where two headings read alike, the source gives them in different places.

Experiments:
[1] = system: serum CTX-I; conditions: cited from earlier work; for serum CTX reduction: postmenopausal women
[2] = system: bone resorption markers; conditions: premenopausal women ref 14, cited from earlier work
[3] = system: urinary CTX-I; conditions: 12 weeks of treatment, healthy postmenopausal women ref 30; cited from earlier work
[4] = system: serum CTX-I; conditions: oral calcitonin, healthy postmenopausal women ref 15; cited from earlier work
[5] = Plasma ONO-5334 pharmacokinetics; assay type: in vivo, healthy postmenopausal women; conditions: day 5, 150 mg SRT, morning regimen
Outline: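 Oral sustained-release tablet, 150 mg once daily for 5 days per period, fed. Randomized crossover with ≥10-day washout. Blood taken via IV cannula over 12 h on day 1 and 24 h on day 5, hourly 1–6 h postdose. Plasma solid-phase extracted and assayed by validated LC-MS/MS (LLOQ 0.02 ng/mL). Cmax, Tmax and AUC24h derived noncompartmentally; day-5 morning/evening geometric mean ratios with 90% CI by ANOVA; Tmax by Wilcoxon signed rank test.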

[6] = 100 mg sustained-release tablet (SRT), morning, repeat administration ref 7, 8; cited from earlier work
[7] = system: bone strength; conditions: ovariectomized rats ref 5; cited from earlier work
[8] = Safety assessments / adverse events; assay type: in vivo, healthy postmenopausal women; conditions: 150 mg once daily for 5 days per period
Outline: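 Each crossover period (5 days' dosing) included clinical laboratory tests, vital signs, 12-lead ECG and physical examination on admission and at follow-up. Vital signs were also taken at baseline, on all treatment days and at discharge. Adverse events were coded with MedDRA version 14.1. Fourteen subjects were in the safety analysis, and data were summarized in SAS.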

[9] = system: serum CTX-I; assay: Serum CTX-I bone resorption marker; assay type: in vivo, healthy postmenopausal women; conditions: for time over which >60% suppression of CTX-I was sustained: 150-mg SRT for 5 days
Outline: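 Serum CTX-I was measured by CrossLaps ELISA. Baseline profile on day −1 via cannula at set clock times over 24 h, ending just before the first dose (08:00 morning, 20:00 evening period). Results expressed as % change from clock-time-matched baseline; 24-h AUE compared morning vs evening by ANCOVA, with post-hoc repeated-measures analysis.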

[10] = system: urinary CTX-I; assay: Urinary CTX-I/creatinine bone resorption marker; assay type: in vivo, healthy postmenopausal women; conditions: 150 mg SRT once daily 5 days
Outline: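 Urinary CTX-I was measured by Urine CrossLaps ELISA and normalized to creatinine. Baseline urine was taken on day −1, and postdose urine on days 1 and 5, with collection at 08:00 (morning dosing) or 20:00 (evening dosing). Dosing was 150 mg sustained-release tablet once daily for 5 days, fed. Results expressed as % change from time-matched baseline; 24-h AUE compared by ANCOVA, with post-hoc repeated-measures analysis.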

[11] = system: bone mineral density (BMD); conditions: postmenopausal women with osteoporosis, 24 months of therapy ref 6; cited from earlier work

Compound: CCCN1CCN(c2ccc(C(=O)NC3(C(=O)NCC#N)CCCCC3)cc2)CC1 [balicatib]
- serum CTX reduction ([1]; 1-year study ref 22): 61%

Compound: [Ca] [elemental calcium, calcium]
- effect on bone resorption ([2]; 1000 mg at bedtime): suppressed nighttime increases of bone resorption
- effect on bone resorption ([2]; 1000 mg, morning administration): no effect

Compound: NCCCC(O)(P(=O)(O)O)P(=O)(O)O [alendronate]
- urinary CTX-I reduction [3]: 53%
- Serum CTX-I decreases ([1]; following 30–36 months of therapy ref 28, 29): 67–70%

Compound: CC(C)(F)C[C@H](N[C@@H](c1ccc(-c2ccc(S(C)(=O)=O)cc2)cc1)C(F)(F)F)C(=O)NC1(C#N)CC1 [odanacatib]
- suppression of serum CTX-I [1]: approximately 60%
- continuous reductions of serum CTX-I ([1]; postmenopausal women with low BMD, following 5 years of treatment ref 4): 55%
- reductions of serum CTX-I ([1]; postmenopausal women with low BMD, once-weekly, most of the first year of treatment ref 25): > 60%
- serum CTX reduction ([1]; single or repeated doses for 3 weeks ref 23, 24): 62–66%

Compound: calcitonin [oral calcitonin]
- duration of impact on bone resorption [4]: about 12 h

Compound: C[C@@H]1CS/C(=N\NC(=O)C(=O)[C@@H](NC(=O)C2CCCCCC2)C2CCOCC2)N1C [ONO-5334]
- mean trough plasma concentration [5]: 9.4 ng/mL
- mean half-life [6]: 15 h
- median time to maximum plasma concentration (Tmax) [6]: 4 h
- effect on bone strength [7]: improved bone strength
- laboratory safety data, vital signs, electrocardiogram or physical examinations [8]: no clinically relevant
- safety findings [8]: no safety findings of concern
- greater suppression of 24-h serum CTX-I AUE, morning than evening ([9]; 150 mg SRT once daily 5 days): 6%
- duration of impact on bone resorption ([9]; 150-mg SRT): ≥ 24 h
- time of lowest serum CTX-I levels postdose ([9]; after morning and evening administration): 8 h
- plasma ONO-5334 concentration required to produce 60% reduction of serum CTX-I ([9]; day 5, scatter plot of plasma concentration vs serum CTX-I %CFB, both regimens): ≥ 10 ng/mL
- time over which >60% suppression of CTX-I was sustained ([9]; evening administration): 12 h
- CTX-I suppression over 24 h ([9]; morning administration, 150 mg SRT for 5 days): > 60%
- time over which >60% suppression of CTX-I was sustained ([9]; morning administration): 24 h
- greater suppression of 24-h urinary CTX-I/creatinine AUE, morning than evening [10]: 7%
- effect on cortical and trabecular bone mineral density (BMD) [11]: significantly improved
- suppression of serum CTX-I [1]: approximately 60%
